Tests used:
[1] = target: T1, Alpha-1A adrenergic receptor (Bos taurus, UniProt P18130); experiment: Evaluated for its ability to displace [3H]prazosin from alpha-1-Adrenoceptor of calf cerebral cortex; format: tissue-based
T1 sequence (P18130 whole entry): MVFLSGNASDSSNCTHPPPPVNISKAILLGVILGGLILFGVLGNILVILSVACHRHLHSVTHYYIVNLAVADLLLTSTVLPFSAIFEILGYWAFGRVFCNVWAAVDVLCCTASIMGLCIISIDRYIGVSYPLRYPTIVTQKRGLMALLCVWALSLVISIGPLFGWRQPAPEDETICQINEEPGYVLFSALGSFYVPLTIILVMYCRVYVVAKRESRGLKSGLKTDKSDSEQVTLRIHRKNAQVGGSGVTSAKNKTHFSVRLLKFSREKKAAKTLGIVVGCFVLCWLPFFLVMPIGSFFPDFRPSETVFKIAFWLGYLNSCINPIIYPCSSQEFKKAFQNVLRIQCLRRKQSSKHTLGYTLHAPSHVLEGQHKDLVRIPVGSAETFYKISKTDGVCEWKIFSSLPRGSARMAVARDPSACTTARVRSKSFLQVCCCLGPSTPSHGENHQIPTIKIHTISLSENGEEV

[2] = target: T2, Alpha-2A adrenergic receptor (Bos taurus, UniProt Q28838); experiment: Evaluated for its ability to displace [3H]clonidine from alpha-2 adrenergic receptor of calf cerebral cortex; format: tissue-based
T2 sequence (Q28838 whole entry): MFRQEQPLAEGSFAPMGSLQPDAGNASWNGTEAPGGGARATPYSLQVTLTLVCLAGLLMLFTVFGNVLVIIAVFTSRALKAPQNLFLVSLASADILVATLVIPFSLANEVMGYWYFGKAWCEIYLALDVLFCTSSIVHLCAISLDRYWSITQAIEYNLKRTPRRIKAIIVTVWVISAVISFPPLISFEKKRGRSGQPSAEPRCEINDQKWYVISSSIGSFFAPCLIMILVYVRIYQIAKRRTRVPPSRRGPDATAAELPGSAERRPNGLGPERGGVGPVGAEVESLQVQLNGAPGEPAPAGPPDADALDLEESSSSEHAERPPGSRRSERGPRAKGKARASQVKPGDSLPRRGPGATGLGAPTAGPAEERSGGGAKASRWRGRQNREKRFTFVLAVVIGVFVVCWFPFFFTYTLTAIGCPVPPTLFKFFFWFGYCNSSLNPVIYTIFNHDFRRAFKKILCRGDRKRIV

[3] = target: T3, Adrenergic receptor alpha-2 (Rattus norvegicus, UniProt P22086+P19328+P22909); experiment: Evaluated for its ability to displace [3H]rauwolscine from alpha-2 adrenergic receptor of rat cerebral cortex; format: tissue-based
T3 sequence (P22086 whole entry): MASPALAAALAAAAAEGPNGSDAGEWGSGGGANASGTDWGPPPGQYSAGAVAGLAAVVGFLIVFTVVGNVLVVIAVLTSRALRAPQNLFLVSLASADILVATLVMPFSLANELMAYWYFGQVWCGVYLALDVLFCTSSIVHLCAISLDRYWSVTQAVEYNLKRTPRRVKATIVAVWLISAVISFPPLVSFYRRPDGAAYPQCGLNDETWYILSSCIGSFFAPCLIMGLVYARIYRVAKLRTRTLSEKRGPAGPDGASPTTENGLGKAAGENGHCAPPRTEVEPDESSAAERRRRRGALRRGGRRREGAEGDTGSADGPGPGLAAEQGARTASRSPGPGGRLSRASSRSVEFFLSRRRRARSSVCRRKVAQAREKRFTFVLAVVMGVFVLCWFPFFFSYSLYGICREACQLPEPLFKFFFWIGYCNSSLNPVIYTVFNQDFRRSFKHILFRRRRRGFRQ
T3 sequence (P19328 whole entry): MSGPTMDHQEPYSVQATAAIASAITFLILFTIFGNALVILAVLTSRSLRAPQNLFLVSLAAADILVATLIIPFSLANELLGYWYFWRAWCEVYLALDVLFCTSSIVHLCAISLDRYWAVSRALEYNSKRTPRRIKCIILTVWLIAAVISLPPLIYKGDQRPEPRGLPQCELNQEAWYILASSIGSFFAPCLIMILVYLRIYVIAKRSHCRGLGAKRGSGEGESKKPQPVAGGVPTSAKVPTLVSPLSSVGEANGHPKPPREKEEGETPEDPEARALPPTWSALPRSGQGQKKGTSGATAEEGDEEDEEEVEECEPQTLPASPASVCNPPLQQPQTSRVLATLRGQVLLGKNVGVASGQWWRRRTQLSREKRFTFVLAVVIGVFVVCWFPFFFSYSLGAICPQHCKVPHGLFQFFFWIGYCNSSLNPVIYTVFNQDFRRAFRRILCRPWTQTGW
T3 sequence (P22909 whole entry): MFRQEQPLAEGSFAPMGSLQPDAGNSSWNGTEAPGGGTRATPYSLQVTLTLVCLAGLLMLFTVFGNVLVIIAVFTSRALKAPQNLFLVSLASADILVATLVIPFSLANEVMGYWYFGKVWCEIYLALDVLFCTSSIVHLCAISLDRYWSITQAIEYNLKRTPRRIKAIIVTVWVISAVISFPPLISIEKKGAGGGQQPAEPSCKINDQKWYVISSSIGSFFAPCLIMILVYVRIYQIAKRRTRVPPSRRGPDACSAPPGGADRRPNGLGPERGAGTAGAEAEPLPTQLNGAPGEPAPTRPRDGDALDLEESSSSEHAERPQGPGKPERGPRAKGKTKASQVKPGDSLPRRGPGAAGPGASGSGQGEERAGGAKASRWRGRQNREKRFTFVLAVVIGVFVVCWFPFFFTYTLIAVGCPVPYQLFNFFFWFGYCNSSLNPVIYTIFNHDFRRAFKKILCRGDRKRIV

[4] = tested on: Rattus norvegicus; experiment: Tested for reversal of clonidine-induced mydriasis in the rat administered intravenously; format: functional; conditions: iv
Summary of the method: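 In rats, clonidine-induced mydriasis from activation of central postsynaptic α2-adrenoceptors is established first. Test agents are then scored for reversing it, as a read-out of blood-brain barrier penetration and central α2 antagonism.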

[5] = species: Rattus norvegicus; experiment: Tested for antagonism of clonidine in the field-stimulated rat vas deferens.; format: functional; conditions: read-out: pA2 (converted)
Summary of the method: (§1)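 Isolated, field-stimulated rat vas deferens. Clonidine probes presynaptic α2-adrenoceptors and methoxamine probes postsynaptic α1-adrenoceptors. pA2 and slope come from Schild plots using at least three antagonist concentrations and four tissues per concentration. Values are means ± SD.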

[6] = species: Rattus norvegicus; experiment: Tested for antagonism of methoxamine in the field-stimulated rat vas deferens.; format: functional; conditions: read-out: pA2 (converted); summary of the method: as §1

Structure (SMILES)	Ki [1]	Ki [2]	Ki [3]	ED50 [4]	Kb [5]	Kb [6]
CN([C@H]1CCN2CCc3c(oc4ccccc34)[C@H]2C1)S(=O)(=O)CCO	8000 nM	100 nM	190 nM	5.41 mg/kg	39.8 nM	2510 nM
CN(C1CCN2CCc3c(oc4ccccc34)C2C1)S(=O)(=O)CCO (stereo unspecified)	210 nM	1.36 nM	1.6 nM	0.0435 mg/kg	1.7 nM	102 nM
CN([C@@H]1CCN2CCc3c(oc4ccccc34)[C@@H]2C1)S(=O)(=O)CCO	110 nM	0.77 nM	1.1 nM	0.0346 mg/kg	0.794 nM	34.7 nM
COC(=O)[C@@H]1[C@H]2C[C@H]3c4[nH]c5ccccc5c4CCN3C[C@@H]2CC[C@@H]1O [YOHIMBINE]				1.04 mg/kg	22.4 nM	302 nM
